# A selection: hits, their analogues and other compounds. The true share with any hit is near 1.6%.
# SKN-1 inh: C. elegans SKN-1 inhibition. 0.49% of 360,000 active. C. elegans VP596 Pgst-4::GFP/RFP ratio, acrylamide-induced, 24 h. inhibition, % at 21.8 µM;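 active = interference check ratio from 0.5 to 1.5 plus GFP to RFP signal ratio inhibition reaching or exceeding a fixed threshold, cut at about 30% in these data, passing the limit was not always enough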
# Rin1-Abl PPI inh: human Rin1-Abl interaction inhibition; P00519+Q13671; TR-FRET Rin1/Abl binding, biochemical; inhibition, % at 7.35 µM; 0.4% of 360,000 active; in the data active = inhibition above about 5%, passing the limit was not always enough
# Target sequence (P00519 whole entry, looked up): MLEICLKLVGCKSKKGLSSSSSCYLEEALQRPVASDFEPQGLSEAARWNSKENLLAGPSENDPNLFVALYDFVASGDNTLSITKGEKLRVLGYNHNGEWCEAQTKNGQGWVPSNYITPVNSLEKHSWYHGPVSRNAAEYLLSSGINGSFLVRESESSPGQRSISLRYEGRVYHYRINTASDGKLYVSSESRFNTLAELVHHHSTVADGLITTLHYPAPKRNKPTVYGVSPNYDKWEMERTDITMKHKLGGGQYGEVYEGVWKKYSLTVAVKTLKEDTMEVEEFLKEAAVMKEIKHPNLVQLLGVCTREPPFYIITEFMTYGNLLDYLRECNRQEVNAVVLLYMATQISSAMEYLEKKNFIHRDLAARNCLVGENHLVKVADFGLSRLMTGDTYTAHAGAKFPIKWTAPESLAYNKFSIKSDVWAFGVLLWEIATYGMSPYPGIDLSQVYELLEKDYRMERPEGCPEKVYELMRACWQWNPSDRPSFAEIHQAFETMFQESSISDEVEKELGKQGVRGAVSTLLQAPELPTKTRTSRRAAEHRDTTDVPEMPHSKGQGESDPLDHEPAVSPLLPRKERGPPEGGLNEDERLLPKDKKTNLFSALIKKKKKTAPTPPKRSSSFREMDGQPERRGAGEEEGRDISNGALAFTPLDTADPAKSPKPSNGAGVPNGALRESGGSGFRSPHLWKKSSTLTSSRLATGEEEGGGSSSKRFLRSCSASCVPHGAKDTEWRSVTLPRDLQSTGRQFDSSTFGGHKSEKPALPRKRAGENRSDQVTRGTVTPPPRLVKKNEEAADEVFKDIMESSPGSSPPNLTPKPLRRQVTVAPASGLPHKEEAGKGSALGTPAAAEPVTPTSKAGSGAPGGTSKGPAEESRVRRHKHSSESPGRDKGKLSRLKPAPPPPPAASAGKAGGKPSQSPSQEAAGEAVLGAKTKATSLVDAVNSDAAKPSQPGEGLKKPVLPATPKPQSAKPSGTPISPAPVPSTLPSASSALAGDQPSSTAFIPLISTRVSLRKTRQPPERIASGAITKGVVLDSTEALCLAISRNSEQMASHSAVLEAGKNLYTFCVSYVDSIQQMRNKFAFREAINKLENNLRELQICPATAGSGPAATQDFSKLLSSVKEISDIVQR
# Target sequence (Q13671 whole entry, looked up): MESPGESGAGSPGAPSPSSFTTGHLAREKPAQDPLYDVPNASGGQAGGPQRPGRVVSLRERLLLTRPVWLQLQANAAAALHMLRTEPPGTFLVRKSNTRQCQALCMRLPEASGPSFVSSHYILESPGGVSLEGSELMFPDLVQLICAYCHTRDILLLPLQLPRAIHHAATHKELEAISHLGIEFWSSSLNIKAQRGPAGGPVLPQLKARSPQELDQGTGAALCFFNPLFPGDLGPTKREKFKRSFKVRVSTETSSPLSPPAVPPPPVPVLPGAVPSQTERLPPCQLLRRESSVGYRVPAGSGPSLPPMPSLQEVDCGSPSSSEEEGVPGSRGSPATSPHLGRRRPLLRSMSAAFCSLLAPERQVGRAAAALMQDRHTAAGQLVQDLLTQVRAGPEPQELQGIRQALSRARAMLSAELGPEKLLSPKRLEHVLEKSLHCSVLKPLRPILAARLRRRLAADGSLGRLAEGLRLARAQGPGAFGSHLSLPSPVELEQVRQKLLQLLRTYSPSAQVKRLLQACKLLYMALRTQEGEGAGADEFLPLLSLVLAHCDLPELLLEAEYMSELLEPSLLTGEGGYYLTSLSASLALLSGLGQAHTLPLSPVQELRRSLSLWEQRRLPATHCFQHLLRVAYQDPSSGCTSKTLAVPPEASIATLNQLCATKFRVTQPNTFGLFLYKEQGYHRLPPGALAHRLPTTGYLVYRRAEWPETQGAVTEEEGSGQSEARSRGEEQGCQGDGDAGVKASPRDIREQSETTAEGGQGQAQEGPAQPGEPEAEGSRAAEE
# Tb MetRS inh: Trypanosoma brucei MetRS inhibition | 0.4% of 360,000 active | purified T. brucei MetRS, ATP depletion, Kinase-Glo luminescence | AID 624268 | inhibition, % at 11.9 µM;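 active = inhibition above a per-plate cutoff of the control wells' mean inhibition plus 3 SD, cut at about 5.5% in these data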;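 also: 0% = DMSO wells median and 100% = median of wells with control inhibitor compound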
#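 Test system: purified T. brucei MetRS enzyme. Also added: ATP, methionine and E. coli bulk tRNA substrates. Compound: 11.9 µM single point. Schedule: 15 min enzyme-compound preincubation, 2 h reaction, 10 min detection, 25 °C. Signal: luciferase luminescence of residual ATP, Kinase-Glo. Evaluation: percent inhibition versus plate control medians. Controls: DMSO wells, low control.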
# Arr AP2 block: blocks beta-arrestin peptide binding to AP2 adaptin; FITC-arrestin peptide / GST-AP2 beads, flow cytometry; AP2 beta2 appendage carries R879A mutation; inhibition, % at 10 µM; 0.31% of 340,000 active; AID 504490;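 active = inhibition above a set limit, near 3 SD of compounds lacking own fluorescence, cut at about 54% in these data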;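 also: plate controls were DMSO wells for no effect and 5 µM unlabelled arrestin peptide for full effect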
#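 Test system: GST-tagged AP2 beta2-adaptin appendage (R879A) on 4 µm glutathione beads; also added: fluorescein-tagged arrestin peptide at 50 nM final; timing: 12 min plus 1 h, RT; signal: flow cytometry, FL1 (488/535 nm); read-out: percent drop in bead-associated FITC signal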
# MT1-MMP act inh: blocks activation of human MT1-MMP | P50281 | HT1080 RFP-PRO-GFP cells, GFP/RFP ratio fluorescence, overnight; percent of plate control window, DMSO zero | GFP/RFP ratio change, % at 20 µM | 0.061% of 360,000 active;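 active = GFP/RFP ratio change of at least 30% with cell ATP level not reduced by more than half and red fluorescence within 50% of control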
#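 Read-out: GFP/RFP fluorescence ratio; Test system: RFP-PRO-GFP reporter HT1080 cells; Compound dosing: single-point 20 µM compound, 1% DMSO; Times: overnight compound exposure at 37 °C.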
# Numbers without * were called inactive; / = no result shown.
SMILES,SKN-1 inh,Rin1-Abl PPI inh,Tb MetRS inh,Arr AP2 block,MT1-MMP act inh
Nc1cccc2c1C(=O)c1ccc(Cl)cc1C2=O,45.5*,-7.4,-0.2,-1.8,11.1
CN(CC(=O)NCC1CCCO1)S(=O)(=O)c1ccc2ccccc2c1 (stereo not given),12.3,-1.0,0.3,/,-2.0
O=C(Nc1ccc(-c2nc3ncccc3o2)cc1)c1ccc(Br)o1,38.3*,-2.1,-0.5,3.3,-16.5
CCc1ccc(NC(=O)c2cc(-c3ccco3)on2)cc1,45.2*,2.1,-0.1,14.8,-0.5
Cc1ccc(C)c(OCCn2ccnc2)c1,-16.8,10.2*,-0.1,5.6,-0.5
C[C@@H](C(=O)OCC(=O)c1ccc(F)c(F)c1)N1C(=O)C2CCCCC2C1=O (stereo not given in full),-5.9,2.2,-0.5,16.8,1.4
CSc1ccc(Cl)c(C(=O)NCc2ccco2)c1,41.5*,-3.2,-1.9,-1.9,3.6
C=CCc1cccc(CNc2nc3ccccc3n2CC)c1O,15.4,-4.1,39.8*,-1.7,1.1
Cc1[nH]c2ccccc2c1C(=O)c1cc(Cc2ccccc2)sc1N,13.2,/,0.8,/,-3.4
CC(c1ccccc1)C(OC(=O)c1cccc([N+](=O)[O-])c1C(=O)O)c1ccccc1 (stereo not given),-11.0,0.8,-0.1,-20.2,0.5
CCc1ccc(-c2nn(-c3cc(Cl)ccc3[N+](=O)[O-])c(=O)c3ccccc23)cc1,37.1*,-1.2,-1.5,24.5,-3.8
O=C(Cc1cccnc1)N[C@@H]1CC[C@H](CCn2cc(Cc3ccccc3)nn2)O[C@@H]1CO,-7.4,/,-0.9,/,2.4
O=C(COc1ccc(-c2nnco2)cc1)Nc1c(F)cccc1F,8.7,2.6,-0.1,-4.0,1.0
Cc1cc2c(c(=O)n1C1CC1)C(c1cccc(Cl)c1)C(C#N)=C(N)O2 (stereo not given),-0.8,3.0,63.4*,5.9,1.7
Clc1cc(Cl)c2nc(N3CCCC3)sc2c1,37.2*,-3.8,-0.4,-4.9,-1.9
CC(=O)c1ccc(OC(=O)c2ccc(-n3nc(C)cc3C)cc2)cc1,3.4,-3.0,0.1,13.6,0.4
c1ccc2oc(SCc3nc4ccccc4s3)nc2c1,45.0*,1.1,0.3,3.2,-0.2
COc1ccc(OC)c(CN2CCN(C(=O)c3ccc(C)c(S(=O)(=O)Nc4ccccc4OC)c3)CC2)c1,4.8,1.1,-0.3,3.4,-0.4
Cn1c(N)c(C(=O)COC(=O)c2ccnc3ccccc23)c(=O)n(C)c1=O,2.5,-1.4,-0.4,5.6,1.4
COc1ccc(C(=O)Nc2nc(-c3cccs3)cs2)cc1,46.5*,-0.5,-1.2,3.9,-8.3
CC1=C(C(=O)N(C)C)CC(CC(=O)NCCc2ccccn2)C(=O)N1CCCN1CCCC1=O (stereo not given),5.8,-1.7,-0.9,/,2.7
COC(=O)CCCCC1SCC2NC(=O)NC21O (stereo not given),1.2,87.3*,-0.9,-8.3,5.3
O=c1/c(=C\c2ccc(F)cc2)sc2n1CCCN=2,39.3*,-1.3,-0.5,-1.2,6.7
Oc1c(N=Nc2ccccn2)ccc2ccccc12,46.1*,1.7,-1.2,20.1,76.7
Cc1cccn2c(=O)c(/C=C3\SC(=S)NC3=O)c(NCCCN3CCOCC3)nc12,52.4*,-7.7,-0.1,23.6,-53.7
SMILES,SKN-1 inh,Rin1-Abl PPI inh,Tb MetRS inh,Arr AP2 block,MT1-MMP act inh
CCOC(=O)C(Oc1ccc2c(-c3ccccc3)cc(=O)oc2c1C)c1ccccc1 (stereo not given),0.4,1.6,-0.4,-1.9,-11.9
CNC(=O)C[C@@H]1C(=O)N(CCc2ccccc2)CC1(C)C,13.4,-1.2,-0.8,/,1.8
Cc1cccc(NC(=O)CNC(=O)c2cccc(-n3cccc3)c2)c1C,-5.6,1.0,0.2,0.4,1.0
CC(c1ccccc1)N1C(=O)c2cccnc2C1=O (stereo not given),38.6*,-4.0,1.1,-17.9,2.7
Clc1ccc(-n2nnc(-c3cccnc3)n2)cc1Cl,59.0*,3.0,-0.3,11.6,-1.5
CN(C)CCCOc1ccc(Cl)cc1Br,4.4,-4.4,5.9*,-1.3,2.1
c1ccc(-c2ccc(-c3nc(-c4ccccn4)no3)cc2)cc1,63.1*,-1.1,-3.9,10.1,3.7
COc1ccc(CN2CCC(C(=O)Nc3ccc(Oc4cccnc4)cc3)CC2)cc1,8.4,8.2*,0.1,-8.1,-0.1
COC(=O)[C@]12CCCCC=C1N(Cc1ccc3c(c1)OCO3)C(=O)[C@H](CC(=O)NCc1ccc(OC)c(OC)c1)C2,-10.0,/,-0.7,/,-4.1
Nc1ncnc2nc(Sc3ccc(Cl)cc3)[nH]c12,10.0,1.0,0.7,-10.1,4.1
OC(CN1CCN(C(c2ccccc2)c2ccccc2)CC1)c1ccccc1 (stereo not given),39.5*,-0.5,0.0,12.3,0.2
CCCCNC(=O)c1nc(C2CCN(S(=O)(=O)c3ccccc3C(F)(F)F)CC2)oc1-c1cccc(C(F)(F)F)c1,14.8,4.6,-0.3,/,1.9
CN1CCN(C(=O)c2ccc(-c3cccs3)s2)CC1,-7.9,-2.7,0.0,13.2,0.6
COCCNC(=O)C1(C)CCCN(Cc2ccc(Cl)nc2)C1 (stereo not given),14.2,-1.8,-0.1,/,3.6
Cc1ccc(C2N(c3ccccc3)C(=S)N3CCCN23)cc1 (stereo not given),4.9,-1.8,-0.4,-1.6,-3.8
O=C(Nc1nccs1)c1ccc(-c2ccccc2[N+](=O)[O-])o1,36.1*,-4.3,-0.1,8.1,0.9
OCc1cccc(-c2csc(C(O)(c3ccccc3)C(F)(F)F)n2)c1 (stereo not given),35.0*,1.8,-0.3,/,1.3
Cc1cc(NS(=O)(=O)c2ccc(NC(=O)c3cc(-c4ccccc4Cl)nc4ccccc34)cc2)no1,-4.4,0.0,-0.1,-7.8,4.3
COCCNC(=O)C1(C)CCCN(C(=O)c2ccccc2)C1 (stereo not given),19.7,-1.5,-0.2,/,-0.1
CN1C(=O)N(CC(=O)c2ccc3c(c2)OCO3)C(=O)C12CCCCC2,14.9,0.8,-0.2,/,0.3
COc1cc(NC(=O)N2CCc3nc(NCc4cccc(Oc5ccccc5)c4)ncc3C2)cc(OC)c1OC,16.5,5.0,-0.1,/,3.3
Cc1ccc(/C=C2\CCC3=C2OC(N)=C(C#N)C3c2ccc(C)cc2)cc1 (stereo not given),35.2*,-0.3,-0.3,11.4,-171.6
CCc1ccc(N2C=C(C(=O)OC)C(c3cccc4ccccc34)C(C#N)=C2N)cc1 (stereo not given),-1.4,/,-0.3,/,3.8
CCCn1c(N)c(N(CCOC)C(=O)CSc2cc(C)c3ccccc3n2)c(=O)[nH]c1=O,-0.6,2.2,-0.2,-9.8,-1.5
c1ccc(OCCSc2nc3ccccc3o2)cc1,38.6*,-1.7,0.2,6.7,2.3

# Bioassay records as filed in PubChem.
